Measured values from ChEMBL document CHEMBL1828575, “Design, synthesis and antiproliferative activities of biarylolefins based on polyhydroxylated and carbohydrate scaffolds” (Eur J Med Chem, 2011).

Tests used:
Type in all cases: functional
NCI-H522 = assay: Antitumor activity against human NCI-H522 cells after 48 hrs by SRB assay; conditions: NCI-H522, 48 h; for CC50: read-out: LC50 (the source's name)
Procedure, shortened: (§1)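 NCI60 panel in RPMI 1640 with 5% FBS and 2 mM L-glutamine. Cells were plated at 5000–40,000/well by doubling time, held 24 h, then time-zero plates were TCA-fixed. Five concentrations (10-fold or half-log dilutions of DMSO stocks) were applied for 48 h at 37 °C, 5% CO2. Cells were fixed with cold TCA (10% final adherent, 16% suspension) and stained with 0.4% SRB. Bound dye was dissolved in 10 mM Tris and read at 515 nm. GI50, TGI and LC50 were calculated per line.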

ACHN = assay: Antitumor activity against human ACHN cells after 48 hrs by SRB assay; procedure, shortened: as §1
SK-MEL-2 = assay: Cytotoxicity against human SK-MEL-2 cells assessed as cellular growth at 10 uM after 48 hrs by SRB assay
Procedure, shortened: (§2)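 NCI-60 panel lines grown in RPMI 1640 with 5% FBS and 2 mM L-glutamine. Plated at 5000–40,000 cells/well and preincubated 24 h at 37 °C, 5% CO₂, with time-zero plates fixed in TCA. Compounds, dissolved in DMSO and diluted in medium, were applied for 48 h. Cells were TCA-fixed (10% final for adherent, 16% for suspension) and stained with 0.4% SRB in 1% acetic acid. Dye was solubilised in 10 mM Tris base and read at 515 nm; growth was expressed as a percentage of untreated control.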

MCF7 [1] = assay: Cytotoxicity against human MCF7 cells at 10^-5 M after 72 hrs by MTS assay; conditions: MCF7, 72 h, read-out: GI
SNB-19 = assay: Cytotoxicity against human SNB19 cells assessed as cellular growth at 10 uM after 48 hrs by SRB assay; procedure, shortened: as §2
KM12 = assay: Antitumor activity against human KM12 cells after 48 hrs by SRB assay; conditions: KM12, 48 h; procedure, shortened: as §1
IGROV-1 [2] = assay: Antitumor activity against human IGROV1 cells after 48 hrs by SRB assay; conditions: IGROV-1, 48 h; procedure, shortened: as §1
T47D = assay: Cytotoxicity against human T47D cells assessed as cellular growth at 10 uM after 48 hrs by SRB assay; procedure, shortened: as §2
RPMI-8226 = assay: Antitumor activity against human RPMI8226 cells after 48 hrs by SRB assay; conditions: RPMI-8226, 48 h; for CC50: read-out: pLC50 (the source's name) (converted); procedure, shortened: as §1
LOX IMVI = assay: Antitumor activity against human LOXIMVI cells after 48 hrs by SRB assay; conditions: for CC50: read-out: LC50 (the source's name); procedure, shortened: as §1
A498 [3] = assay: Cytotoxicity against human A498 cells assessed as cellular growth at 10 uM after 48 hrs by SRB assay
Procedure, shortened: (§3)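 NCI60 single-dose screen of cells in RPMI 1640 with 5% FBS and 2 mM L-glutamine, preincubated 24 h at 37 °C, 5% CO₂. Cells were then exposed 48 h to compound added from DMSO stock. TCA-fixed, stained with 0.4% SRB in 1% acetic acid, dye solubilised in 10 mM Tris base and read at 515 nm. Growth is given as percent of untreated control.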

RXF 393 = assay: Antitumor activity against human RXF393 cells after 48 hrs by SRB assay; conditions: RXF 393, 48 h; for CC50: read-out: LC50 (the source's name); procedure, shortened: as §1
MDA-MB-468 = assay: Cytotoxicity against human MDA-MB-468 cells assessed as cellular growth at 10 uM after 48 hrs by SRB assay; procedure, shortened: as §2
SK-OV-3 = assay: Cytotoxicity against human SKOV3 cells assessed as cellular growth at 10 uM after 48 hrs by SRB assay; procedure, shortened: as §2
SK-MEL-28 = assay: Cytotoxicity against human SK-MEL-28 cells assessed as cellular growth at 10 uM after 48 hrs by SRB assay
UACC-257 = assay: Cytotoxicity against human UACC257 cells assessed as cellular growth at 10 uM after 48 hrs by SRB assay; procedure, shortened: as §2
U-251 = assay: Cytotoxicity against human U251 cells assessed as cellular growth at 10 uM after 48 hrs by SRB assay; procedure, shortened: as §2
CCRF-CEM = assay: Antitumor activity against human CCRF-CEM cells after 48 hrs by SRB assay; procedure, shortened: as §1
SNB-75 = assay: Cytotoxicity against human SNB75 cells assessed as cellular growth at 10 uM after 48 hrs by SRB assay; procedure, shortened: as §2
A498 [4] = assay: Antitumor activity against human A498 cells after 48 hrs by SRB assay; conditions: A498, 48 h; procedure, shortened: as §1
IGROV-1 [5] = assay: Cytotoxicity against human IGROV1 cells assessed as cellular growth at 10 uM after 48 hrs by SRB assay; procedure, shortened: as §3
MCF7 [6] = assay: Cytotoxicity against human MCF7 cells assessed as cellular growth at 10 uM after 48 hrs by SRB assay; procedure, shortened: as §2
HCT-15 = assay: Antiproliferative activity against human HCT15 cells after 48 hrs by SRB assay; conditions: HCT-15, 48 h
Procedure, shortened: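 NCI60 screen: cells grown in RPMI 1640 with 5% FBS and 2 mM L-glutamine, plated at 5000–40,000 cells/well by doubling time, preincubated 24 h at 37 °C with 5% CO2. Compounds were diluted from DMSO stocks and given for 48 h, at five concentrations for dose response. A time-zero plate was TCA-fixed. Cells were TCA-fixed, stained with 0.4% SRB and read at 515 nm, with growth expressed relative to untreated controls.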

Malme-3M = assay: Cytotoxicity against human MALME-3M cells assessed as cellular growth at 10 uM after 48 hrs by SRB assay; procedure, shortened: as §2
[7] = read-out: LC50 (the source's name)
[8] = read-out: pLC50 (the source's name) (converted)

Compound: COc1ccc(/C(=C2/O[C@@H]([C@H]3COC(C)(C)O3)[C@H]3OC(C)(C)O[C@@H]23)c2cc(OC)c(OC)c(OC)c2)cc1O
- GI50 (NCI-H522): 2.73 µM
- TGI (NCI-H522): 9.08 µM
- CC50 (NCI-H522): > 100 µM
- GI50 (ACHN; read-out: GI50): 9.31 µM
- CC50 (ACHN; [7]): > 100 µM
- TGI (ACHN; read-out: TGI): > 100 µM
- GI50 (ACHN; read-out: pGI50 (converted)): 9.33 µM
- CC50 (ACHN; [8]): > 100 µM
- TGI (ACHN; read-out: pTGI): > 100 µM
- Activity (SK-MEL-2): 103.26%
- inhibition of growth at 10 µM (MCF7 [1]): 20%
- Activity (SNB-19): 47.41%
- GI50 (KM12): 3.99 µM
- LC50 (KM12): > 100 µM
- TGI (KM12): > 100 µM
- GI50 (IGROV-1 [2]; read-out: GI50): 3.32 µM
- CC50 (IGROV-1 [2]; [7]): > 100 µM
- TGI (IGROV-1 [2]; read-out: TGI): > 100 µM
- GI50 (IGROV-1 [2]; read-out: pGI50 (converted)): 33.1 µM
- CC50 (IGROV-1 [2]; [8]): > 100 µM
- TGI (IGROV-1 [2]; read-out: pTGI): > 100 µM
- Activity (T47D): 120.98%
- LC50 (concentration killing 50% of starting cells) (RPMI-8226): > 100 µM
- GI50 (RPMI-8226; read-out: GI50): 4.63 µM
- TGI (RPMI-8226; read-out: TGI): > 100 µM
- GI50 (RPMI-8226; read-out: pGI50 (converted)): 4.68 µM
- CC50 (RPMI-8226): > 100 µM
- TGI (RPMI-8226; read-out: pTGI (converted)): > 100 µM
- GI50 (LOX IMVI): 5.18 µM
- TGI (LOX IMVI): > 100 µM
- CC50 (LOX IMVI): > 100 µM
- Activity (A498 [3]): 63.35%
- GI50 (RXF 393): 2.12 µM
- TGI (RXF 393): 5.89 µM
- CC50 (RXF 393): 29.8 µM
- Activity (MDA-MB-468): 96.42%
- Activity (SK-OV-3): 36.02%
- Activity (SK-MEL-28): 59.6%
- Activity (UACC-257): 107.04%
- Activity (U-251): 46.2%
- GI50 (CCRF-CEM; read-out: GI50): 3.75 µM
- CC50 (CCRF-CEM; [7]): > 100 µM
- TGI (CCRF-CEM; read-out: TGI): > 100 µM
- GI50 (CCRF-CEM; read-out: pGI50 (converted)): 3.72 µM
- CC50 (CCRF-CEM; [8]): > 100 µM
- TGI (CCRF-CEM; read-out: pTGI): > 100 µM
- Activity (SNB-75): 6.11%
- GI50 (A498 [4]; read-out: GI50): 3.57 µM
- CC50 (A498 [4]; [7]): > 100 µM
- TGI (A498 [4]; read-out: TGI): > 100 µM
- GI50 (A498 [4]; read-out: pGI50 (converted)): 35.5 µM
- CC50 (A498 [4]; [8]): > 100 µM
- TGI (A498 [4]; read-out: pTGI (converted)): > 100 µM

Compound: COc1ccc(/C(=C2\O[C@@H]([C@H]3COC(C)(C)O3)[C@H]3OC(C)(C)O[C@@H]23)c2cc(OC)c(OC)c(OC)c2)cc1O
- GI50 (NCI-H522): 2.95 µM
- TGI (NCI-H522): 7.54 µM
- CC50 (NCI-H522): 85.6 µM
- GI50 (ACHN; read-out: GI50): 15.4 µM
- CC50 (ACHN; [7]): > 100 µM
- TGI (ACHN; read-out: TGI): > 100 µM
- GI50 (ACHN; read-out: pGI50 (converted)): 15.5 µM
- CC50 (ACHN; [8]): > 100 µM
- TGI (ACHN; read-out: pTGI): > 100 µM
- Activity (SNB-19): 27.56%
- GI50 (KM12): 4.1 µM
- LC50 (KM12): 72.9 µM
- TGI (KM12): 17.8 µM
- GI50 (IGROV-1 [2]; read-out: GI50): 45.1 µM
- CC50 (IGROV-1 [2]; [7]): > 100 µM
- TGI (IGROV-1 [2]; read-out: TGI): > 100 µM
- GI50 (IGROV-1 [2]; read-out: pGI50 (converted)): 44.7 µM
- CC50 (IGROV-1 [2]; [8]): > 100 µM
- TGI (IGROV-1 [2]; read-out: pTGI): > 100 µM
- Activity (T47D): 115.08%
- Activity (IGROV-1 [5]): 92.61%
- LC50 (concentration killing 50% of starting cells) (RPMI-8226): > 100 µM
- GI50 (RPMI-8226; read-out: GI50): 4.82 µM
- TGI (RPMI-8226; read-out: TGI): 34 µM
- GI50 (RPMI-8226; read-out: pGI50 (converted)): 4.79 µM
- CC50 (RPMI-8226): > 100 µM
- TGI (RPMI-8226; read-out: pTGI (converted)): 33.9 µM
- GI50 (LOX IMVI): 3.39 µM
- TGI (LOX IMVI): 19.8 µM
- CC50 (LOX IMVI): > 100 µM
- GI50 (RXF 393): 2.54 µM
- TGI (RXF 393): 5.99 µM
- CC50 (RXF 393): 32.6 µM
- Activity (MDA-MB-468): 112.6%
- Activity (SK-OV-3): 90.14%
- Activity (MCF7 [6]): 60.66%
- CC50 (HCT-15; [7]): > 100 µM
- CC50 (HCT-15; [8]): > 100 µM
- Activity (UACC-257): 126.04%
- Activity (Malme-3M): 69.57%
- Activity (U-251): 61.19%
- GI50 (CCRF-CEM; read-out: GI50): 5.45 µM
- CC50 (CCRF-CEM; [7]): > 100 µM
- TGI (CCRF-CEM; read-out: TGI): > 100 µM
- GI50 (CCRF-CEM; read-out: pGI50 (converted)): 5.5 µM
- CC50 (CCRF-CEM; [8]): > 100 µM
- TGI (CCRF-CEM; read-out: pTGI): > 100 µM
- Activity (SNB-75): 24.26%
- GI50 (A498 [4]; read-out: GI50): 32.1 µM
- CC50 (A498 [4]; [7]): > 100 µM
- TGI (A498 [4]; read-out: TGI): 97.4 µM
- GI50 (A498 [4]; read-out: pGI50 (converted)): 32.4 µM
- CC50 (A498 [4]; [8]): > 100 µM
- TGI (A498 [4]; read-out: pTGI (converted)): 97.7 µM
